In the library only some 1.5% were active in any assay of this set; here they are far more common.
NSD2 HMT inh: inhibitors of human histone methyltransferase NSD2. O96028. NSD2 peptide methylation, AlphaScreen, 120 min. inhibition, % at 12.5 µM. 310,000 tested, 0.54% active. AID 743445
NS3 helicase inh: blocks Hepatitis C virus NS3 helicase unwinding. NS3 helicase DNA unwinding, Cy5 molecular beacon fluorescence. inhibition, % at 10.9 µM. 290,000 tested, 0.56% active;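 active = inhibition above the mean of all tested compounds plus 3 SD, set per campaign, cut at about 35% in these data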
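Control set: DMSO versus 110 µM thioflavine S; Material: NS3 helicase fragment of HCV; Measured by: Cy5 fluorescence at 0 and 60 min, beacon hairpin quenching; Read-out basis: percent inhibition from t60/t0 fluorescence ratio; Times: reaction time 60 min, 25 °C; Repeats: single replicate; Compound dosing: single dose, 10.9 µM nominal final, DMSO 0.8% final.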
CASP6 VEID inh: caspase-6 (human) enzyme inhibition; P55212; purified caspase-6, Z-VEID-R110 cleavage fluorescence; inhibition, % at 12.5 µM; 350,000 tested, 0.53% active;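 active = mean inhibition across replicates at least about 35%, with every replicate also reaching that limit, limit read from the data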
Target sequence (P55212 24-179 limits assumed): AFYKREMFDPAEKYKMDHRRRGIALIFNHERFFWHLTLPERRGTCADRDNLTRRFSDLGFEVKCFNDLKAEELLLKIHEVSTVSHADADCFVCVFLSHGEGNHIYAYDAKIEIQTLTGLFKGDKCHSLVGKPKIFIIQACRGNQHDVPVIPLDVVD
Target sequence (P55212 194-293 limits assumed): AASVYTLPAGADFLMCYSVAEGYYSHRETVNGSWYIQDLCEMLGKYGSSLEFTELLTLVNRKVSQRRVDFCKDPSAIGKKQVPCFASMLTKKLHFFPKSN
DNMT1 block: inhibitors of human DNMT1; DNMT1 molecular beacon, Hinp1I cleavage, fluorescence; inhibition (reported as % activation of signal), % at 10 µM; 360,000 tested, 0.83% active
NS3 helicase cf: HCV NS3 helicase inhibition, confirmation assay | shares compounds with NS3 helicase inh | NS3 helicase DNA unwinding, Cy5 molecular beacon fluorescence | inhibition, % at 10.9 µM | 1,600 tested, 31% active;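 active = inhibition above the mean of all tested compounds plus 3 SD, cutoff set per campaign, cut at about 36% in these data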
FID counter trip: counter-screen for HCV NS3 helicase inhibitors: DNA intercalator displacement; 1,600 tested, 4% active; shares compounds with NS3 helicase inh; DNA fluorescent intercalator displacement, fluorescence; inhibition, % at 7.9 µM; in the data active = inhibition above about 37%;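 also: higher means more displacement of ethidium bromide from the DNA hairpin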
DNA FID DR: counter-screen for HCV NS3 helicase inhibitors: DNA intercalator displacement dose response; shares compounds with NS3 helicase inh; fluorescent intercalator displacement from DNA, fluorescence; IC50, µM; 120 tested, under 10 active; call rule not given here
A number is an active result. Rule as the data show it, unless noted: active = inhibition above about 50%; inactive = the rest.

Results for CCCNC(=S)N1CCN(Cc2ccc3c(c2)OCO3)CC1 ?
NSD2 HMT inh: inactive; NS3 helicase inh: 55; CASP6 VEID inh: inactive; DNMT1 block: inactive; NS3 helicase cf: inactive; FID counter trip: inactive

Results for C[C@@H]1CN([C@H](C)CO)C(=O)c2cc(NC(=O)CCCN(C)C)ccc2O[C@@H](C)CCCCO[C@H]1CN(C)S(=O)(=O)c1cccs1 ?
CASP6 VEID inh: inactive

Results for N=C1S/C(=C\c2ccco2)C(=O)N1c1ccc2c(c1)OCO2 ?
NSD2 HMT inh: inactive; NS3 helicase inh: 40; CASP6 VEID inh: inactive; DNMT1 block: inactive; NS3 helicase cf: inactive; FID counter trip: inactive

How did Cc1ccccc1CN1C(=O)CS/C1=N/N=C/c1ccco1 do in these assays?
NSD2 HMT inh: inactive; NS3 helicase inh: 45; CASP6 VEID inh: inactive; DNMT1 block: inactive; NS3 helicase cf: inactive; FID counter trip: inactive

Results for COc1ccc(-n2cccc2/C=C2/NC(=O)N(c3cccc(Cl)c3)C2=O)cc1 ?
NSD2 HMT inh: inactive; NS3 helicase inh: inactive; CASP6 VEID inh: inactive; DNMT1 block: inactive

Results for CC1=CC(C)(C)Nc2ccc(OC(=O)CN3C(=O)c4ccccc4C3=O)cc21 ?
NSD2 HMT inh: inactive; NS3 helicase inh: inactive; CASP6 VEID inh: inactive; DNMT1 block: inactive

Results for COC(=O)c1c(-c2ccco2)csc1NC(=O)C1CC=CCC1C(=O)O (stereo not drawn) ?
NSD2 HMT inh: inactive; NS3 helicase inh: 36; DNMT1 block: inactive; NS3 helicase cf: inactive; FID counter trip: inactive

Results for C[C@@H]1CCCCO[C@H](CN(C)S(=O)(=O)c2ccc(Cl)cc2)[C@H](C)CN([C@H](C)CO)C(=O)c2cc(NC(=O)CCC(F)(F)F)ccc2O1 ?
CASP6 VEID inh: inactive

How did COc1cccc(C2c3[nH]c4ccccc4c3C[C@H]3C(=O)N(CCCOC(C)C)CC(=O)N23)c1 (stereo partly drawn) do in these assays?
NSD2 HMT inh: inactive; NS3 helicase inh: 85; CASP6 VEID inh: inactive; DNMT1 block: inactive; NS3 helicase cf: inactive; FID counter trip: inactive

What do the screens show for `O=C(CSc1ccc(-c2ccco2)nn1)c1cccc([N+](=O)[O-])c1`?
NSD2 HMT inh: inactive; NS3 helicase inh: 38; CASP6 VEID inh: inactive; DNMT1 block: inactive; NS3 helicase cf: inactive; FID counter trip: inactive

Results for CCc1ccc(NC(=O)c2noc3c2CCCCC3)cc1 ?
NSD2 HMT inh: inactive; NS3 helicase inh: inactive; DNMT1 block: inactive

How did COC(=O)c1ccc(N2NC(=O)/C(=C/c3ccc(OC)c(OC)c3)C2=O)cc1 do in these assays?
NSD2 HMT inh: inactive; NS3 helicase inh: 39.8; CASP6 VEID inh: inactive; DNMT1 block: inactive; NS3 helicase cf: inactive; FID counter trip: inactive

How did CCC(Cc1ccccc1)NC(=O)/C=C/c1ccco1 (stereo not drawn) do in these assays?
NSD2 HMT inh: inactive; NS3 helicase inh: inactive; CASP6 VEID inh: inactive; DNMT1 block: inactive

How did COc1ccc(C(=O)Nc2ccc3c(c2)OC[C@H](C)N(C(C)=O)C[C@H](C)[C@H](OC)CN(C)C3=O)cc1 do in these assays?
CASP6 VEID inh: inactive

Results for Cn1c(SCc2n[nH]c(=S)n2-c2ccccc2)nnc1-c1ccccc1 ?
NSD2 HMT inh: inactive; NS3 helicase inh: 46.8; CASP6 VEID inh: inactive; DNMT1 block: inactive; NS3 helicase cf: inactive; FID counter trip: inactive

What do the screens show for `O=c1oc2cc(O)c(Cl)cc2c2ccccc12`?
NSD2 HMT inh: inactive; NS3 helicase inh: inactive; DNMT1 block: inactive

How did Cc1cc(/C=C2/C(=N)N3C(c4ccccc4)=CSC3=NC2=O)c(C)n1-c1ccccc1 do in these assays?
NSD2 HMT inh: inactive; NS3 helicase inh: inactive; DNMT1 block: inactive

What do the screens show for `Cc1nc2ccc3nc(NC(=O)c4ccc5c(c4)OCCO5)sc3c2s1`?
NSD2 HMT inh: inactive; NS3 helicase inh: inactive; DNMT1 block: inactive

Results for O=c1cc(CSc2ccc(Cl)cc2)[nH]c2[nH]n(-c3ccccc3)c(=O)c12 ?
NSD2 HMT inh: inactive; NS3 helicase inh: 40; CASP6 VEID inh: inactive; DNMT1 block: inactive; NS3 helicase cf: 53; FID counter trip: inactive; DNA FID DR: inactive

How did Cc1cc(C(=O)CSc2nnc(-c3ccccc3)o2)c(C)n1CC1COc2ccccc2O1 (stereo not drawn) do in these assays?
NSD2 HMT inh: inactive; NS3 helicase inh: inactive; DNMT1 block: inactive

How did CCCC(=O)Nc1cccc(NC(=O)c2ccc([N+](=O)[O-])cc2Cl)c1 do in these assays?
NSD2 HMT inh: inactive; NS3 helicase inh: 52.9; CASP6 VEID inh: inactive; DNMT1 block: inactive; NS3 helicase cf: inactive; FID counter trip: inactive

Results for CCCCNC(=O)[C@H]1C[C@H]1[C@@H](O)[C@H](CO)NC(=O)[C@H](CC(C)C)NC(=O)OC(C)(C)C ?
NS3 helicase inh: 36.1; DNMT1 block: inactive; NS3 helicase cf: inactive; FID counter trip: inactive

What do the screens show for `O=C(O)Cc1sc(N/N=C\c2ccncc2)nc1-c1ccccc1`?
NSD2 HMT inh: inactive; NS3 helicase inh: 55; CASP6 VEID inh: inactive; DNMT1 block: inactive; NS3 helicase cf: inactive; FID counter trip: inactive

Results for Cc1ccc(/C=C/C(=O)O)cc1S(=O)(=O)Nc1ccccc1C(=O)O ?
NSD2 HMT inh: inactive; NS3 helicase inh: inactive; DNMT1 block: inactive

How did C[C@]12CCC3C4(C=CC5(C=C4C(=O)c4ccc(F)c(F)c4)C[C@@H](O)CC[C@]35C)C1CC[C@@]2(O)CN1CCC(C(N)=O)CC1 (stereo partly drawn) do in these assays?
CASP6 VEID inh: inactive

Results for Cc1c(Br)c(O)c(Br)c(O)c1/C=N/n1c(-c2ccccc2)n[nH]c1=S ?
NS3 helicase inh: 36.5; CASP6 VEID inh: inactive; DNMT1 block: inactive; NS3 helicase cf: 70.0; FID counter trip: inactive

Results for COc1ccc2c3c(n(C)c2c1)[C@H](CO)N(Cc1ccncc1)CC31CN(C(=O)C2CC2)C1 ?
CASP6 VEID inh: inactive

What do the screens show for `O=C(C[C@@H]1C=C[C@@H](NC(=O)Nc2ccccc2)[C@H](CO)O1)NCc1ccccn1`?
CASP6 VEID inh: inactive

What do the screens show for `CSc1ccc(C2C(C(=O)c3ccco3)=C(O)C(=O)N2c2nnc(SC)s2)cc1` (stereo not drawn)?
NSD2 HMT inh: inactive; NS3 helicase inh: 39; CASP6 VEID inh: inactive; DNMT1 block: inactive; NS3 helicase cf: 89; FID counter trip: inactive; DNA FID DR: inactive

What do the screens show for `CC1=NN(C(N)=S)C(=O)C1N=Nc1ccc(Br)cc1` (stereo not drawn)?
NSD2 HMT inh: inactive; NS3 helicase inh: 41; CASP6 VEID inh: inactive; DNMT1 block: inactive; NS3 helicase cf: inactive; FID counter trip: inactive

What do the screens show for `COc1ccc(NC(=O)Nc2ccc3c(c2)C(=O)N([C@H](C)CO)C[C@@H](C)[C@@H](CN(C)S(=O)(=O)c2ccc(Cl)cc2)OCCCC[C@H](C)O3)cc1`?
CASP6 VEID inh: inactive

How did CCCOc1cccc(C2/C(=C(\O)c3ccc4c(c3)OCCO4)C(=O)C(=O)N2CCCn2ccnc2)c1 (stereo not drawn) do in these assays?
NS3 helicase inh: 41; CASP6 VEID inh: inactive; DNMT1 block: inactive; NS3 helicase cf: inactive; FID counter trip: inactive

From PubChem BioAssay
